Results: ChEMBL document CHEMBL1144887, “Indanylidenes. 1. Design and synthesis of (E)-2-(4,6-difluoro-1-indanylidene)acetamide, a potent, centrally acting muscle relaxant with antiinflammatory and analgesic activity” (J Med Chem, 2003)

What was measured:
Rattus norvegicus [1] = test: Effective dose required for analgesic activity by trypsin-induced hyperalgesia assay at 20 mg/kg by oral administration in rats; type: functional
Procedure, shortened: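 Rat trypsin-induced hyperalgesia (mild analgesia) with oral dosing. ED50 reported in mg/kg po. Each compound tested two or three times; average variation approximately 5%.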

Rattus norvegicus [2] = test: Antiinflammatory activity in edema by Carrageenan pleurisy assay by oral administration; type: functional
Procedure, shortened: (§1)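 Rat carrageenan pleurisy, 3 h. Compounds given orally, with separate read-outs for pleural cell counts and edema. ED50 reported in mg/kg po. Each compound tested two or three times; average variation approximately 10%.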

Mus musculus [3] = test: (§2) Percent effect profile muscle relaxation at 100 mg/kg by intraperitoneal administration in mouse using Straub-tail (ST) assay; type: functional; conditions: ip
Procedure, shortened: (§3)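 Mouse morphine-induced Straub tail assay, scoring inhibition of sacro-coccygeus dorsalis contraction. Single ip dose of 100 mg/kg; percent effect reported. Compounds above 50% inhibition were then tested orally.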

Mus musculus [4] = test: Effective dose required for muscle relaxation by oral administration in mouse using Straub-tail (ST) assay.; type: functional
Procedure, shortened: (§4)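 Mouse morphine-induced Straub tail assay, scoring inhibition of sacro-coccygeus dorsalis contraction. Dosed ip or po, generally at a minimum of three doses with N = 6 animals per dose group.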

Mus musculus [5] = test: Sedation caused by oral administration was estimated using rotarod (RR) assay.; type: functional
Procedure, shortened: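 Mouse rotorod test for sedation, oral dosing, generally at a minimum of three doses with N = 6 animals per dose group.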

Rattus norvegicus [6] = test: Antiinflammatory activity in cells using Carrageenan pleurisy assay by oral administration; type: functional; procedure, shortened: as §1
Rattus norvegicus [7] = test: Percent inhibition for analgesic activity by trypsin-induced hyperalgesia assay at 20 mg/kg by oral administration in rats; type: functional
Procedure, shortened: (§5)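 Rat trypsin-induced hyperalgesia (mild analgesia). Percent inhibition at a single oral dose of 20 mg/kg. Each compound tested two or three times; average variation approximately 5%.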

Mus musculus [8] = species on record: Mus musculus; test: Ratio of rotarod to Straub-tail activity, which indicates the dose exhibiting muscle relaxant activity versus that producing sedation.; type: functional
Procedure, shortened: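 Ratio of rotorod ED50 (po) to Straub tail ED50 (po), both measured in mice with oral dosing. Indicates separation between the muscle-relaxant dose and the sedating dose.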

Rattus norvegicus [9] = test: Antiinflammatory activity in cells by Carrageenan pleurisy assay by oral administration at 20 mg/kg.; type: functional
Procedure, shortened: (§6)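 Rat carrageenan pleurisy, 3 h. Single oral dose of 20 mg/kg, with separate read-outs for pleural cell counts and edema as percent inhibition. Each compound tested two or three times; average variation approximately 10%.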

Rattus norvegicus [10] = test: Antiinflammatory activity in edema by Carrageenan pleurisy assay by oral administration at 20 mg/kg.; type: functional; procedure, shortened: as §6
Mus musculus [11] = test: as §2; type: functional; conditions: ip; procedure, shortened: as §3; remark: listed apart in the source
Rattus norvegicus [12] = test: Percent inhibition for analgesic activity by trypsin-induced hyperalgesia assay at 20 mg/kg by oral administration in rats.; type: functional; procedure, shortened: as §5
Mus musculus [13] = test: Effective dose required for muscle relaxation by intraperitoneal administration in mouse using Straub-tail (ST) assay; type: functional; conditions: ip; procedure, shortened: as §4
Rattus norvegicus [14] = test: Antiinflammatory activity in cells by Carrageenan pleurisy assay by oral administration at 20 mg/kg; type: functional; procedure, shortened: as §6
Rattus norvegicus [15] = test: Antiinflammatory activity in edema by Carrageenan pleurisy assay by oral administration at 20 mg/kg; type: functional; procedure, shortened: as §6
Rattus norvegicus [16] = test: Effective dose required for muscle relaxation after oral administration in Lewis rats by pull-up test
Rattus norvegicus [17] = test: Effective dose required to produce analgesic activity in the trypsin hyperalgesia assay by oral administration
[18] = Effective dose required to produce analgesic activity in the adjuvant arthritis hyperalgesia assay by oral administration; type: functional
Rattus norvegicus [19] = test: Effective dose required for muscle relaxation after oral administration in Wistar rats by pull-up test
Rattus norvegicus [20] = test: Effective dose required for sedation in Wistar rats evaluated by loss of righting reflex by oral administration; type: functional
Procedure, shortened: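 Sedation in Wistar rats scored as loss of righting reflex (ability to stay upright) after oral dosing. ED50 reported in mg/kg po.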

[21] = Effective dose required to produce analgesic activity in the phalanges algesia assay by oral administration; type: functional
[22] = molecular target: T1, Amine oxidase [flavin-containing] B (Homo sapiens, UniProt P27338); test: Inhibitory concentration against Monoamine oxidase B (MAO-B)
T1 sequence (P27338 whole entry): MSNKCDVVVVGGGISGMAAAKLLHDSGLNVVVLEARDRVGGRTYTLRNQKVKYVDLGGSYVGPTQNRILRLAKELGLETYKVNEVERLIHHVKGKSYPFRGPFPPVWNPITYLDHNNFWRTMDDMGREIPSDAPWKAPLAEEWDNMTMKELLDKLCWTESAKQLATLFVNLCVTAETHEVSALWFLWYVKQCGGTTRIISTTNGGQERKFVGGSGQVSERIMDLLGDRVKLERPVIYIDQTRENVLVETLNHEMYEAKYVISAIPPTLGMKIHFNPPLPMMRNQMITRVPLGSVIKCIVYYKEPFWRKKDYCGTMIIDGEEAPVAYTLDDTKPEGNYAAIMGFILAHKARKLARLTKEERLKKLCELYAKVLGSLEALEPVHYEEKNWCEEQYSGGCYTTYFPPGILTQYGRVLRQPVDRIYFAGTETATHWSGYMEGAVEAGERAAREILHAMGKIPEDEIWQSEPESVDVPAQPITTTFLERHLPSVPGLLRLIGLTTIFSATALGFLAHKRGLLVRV

Rattus norvegicus [23] = test: Antiinflammatory activity in cells by Carrageenan pleurisy assay by oral administration; type: functional; procedure, shortened: as §1
Mus musculus [24] = species on record: Mus musculus; test: Effective dose required to produce analgesic activity was measured by mouse hot plate assay; type: functional
[25] = molecular target: T2, Amine oxidase [flavin-containing] A (Homo sapiens, UniProt P21397); test: Inhibitory concentration against Monoamine oxidase A (MAO-A)
T2 sequence (P21397 whole entry): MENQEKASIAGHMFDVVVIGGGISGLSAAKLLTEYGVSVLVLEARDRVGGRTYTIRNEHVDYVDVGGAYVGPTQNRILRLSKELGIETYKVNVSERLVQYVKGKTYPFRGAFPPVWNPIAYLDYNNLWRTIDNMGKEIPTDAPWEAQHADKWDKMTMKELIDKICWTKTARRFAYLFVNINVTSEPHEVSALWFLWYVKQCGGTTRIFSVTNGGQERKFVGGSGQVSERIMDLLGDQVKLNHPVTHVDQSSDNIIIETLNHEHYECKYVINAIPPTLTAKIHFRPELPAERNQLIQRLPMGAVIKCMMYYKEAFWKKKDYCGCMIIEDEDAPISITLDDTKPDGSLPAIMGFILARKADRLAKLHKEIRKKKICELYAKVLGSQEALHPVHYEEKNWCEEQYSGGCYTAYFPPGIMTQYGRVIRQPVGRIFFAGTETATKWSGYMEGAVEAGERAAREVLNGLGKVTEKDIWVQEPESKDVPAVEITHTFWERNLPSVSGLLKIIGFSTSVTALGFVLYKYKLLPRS

Mus musculus [26] = test: Evaluated for sedation in mice by loss of righting reflex up to a dose of 200 mg/kg by oral administration; No loss of righting reflex; type: functional, organism-based; parameters: dose 200 mg/kg

| SMILES | ED50 (Rattus norvegicus [1]) [mg/kg] | ED50 (Rattus norvegicus [2]) [mg/kg] | inhibition in vivo at 100 mg/kg (Mus musculus [3]) [%] | ED50 (Mus musculus [4]) [mg/kg] | ED50 (Mus musculus [5]) [mg/kg] | ED50 (Rattus norvegicus [6]) [mg/kg] | inhibition in vivo at 20 mg/kg (Rattus norvegicus [7]) [%] | Ratio (Mus musculus [8]) | inhibition in vivo at 20 mg/kg (Rattus norvegicus [9]) [%] | inhibition in vivo at 20 mg/kg (Rattus norvegicus [10]) [%] | inhibition in vivo at 100 mg/kg (Mus musculus [11]) [%] | inhibition in vivo at 20 mg/kg (Rattus norvegicus [12]) [%] | ED50 (Mus musculus [13]) [mg/kg] | also measured |
| --- | --- | --- | --- | --- | --- | --- | --- | --- | --- | --- | --- | --- | --- | --- |
| NC(=O)/C=C1\CCc2cc(F)c(F)cc21 | 19 | 17 | 100 | 64 | 82 | 13 | 62 | 1.3 |  |  |  |  |  |  |
| CNC(=O)/C=C1\CCc2c(F)cc(F)cc21 | 13 |  | 100 | 45 |  |  | 65 |  |  |  |  |  |  |  |
| CNC(=O)/C=C1\CCc2ccc(F)cc21 | 25 |  |  |  |  |  |  |  | 45 | 38 | 50 | 58 |  |  |
| CNC(=O)/C=C1\CCc2cc(F)c(F)cc21 | 9 | 11 | 100 | 96 |  | 18 |  |  |  |  |  | 100 |  |  |
| NC(=O)/C=C1\CCc2ccc(F)cc21 | 16 | 20 |  | 56 | 90 | 21 | 60 | 1.6 |  |  |  | 14 | 22 |  |
| O=C(/C=C1\CCc2ccccc21)NC1CC1 |  |  |  | 150 | 235 |  |  | 1.6 |  |  |  |  | 71 |  |
| O=C(/C=C/c1cccc(F)c1)NC1CC1 [CINFLUMIDE] |  |  |  | 156 | 189 |  |  | 1.2 | < 20 | < 20 |  | < 20 | 63 |  |
| NC(=O)/C=C1\CCc2cc(F)cc(F)c21 | 10 |  |  | 44 | 81 |  |  | 1.8 | 54 | 55 | 100 | 93 |  |  |
| O=C(/C=C1\CCc2c(F)cccc21)NC1CC1 |  |  | 100 | 126 |  |  |  |  |  |  |  |  |  | inhibition in vivo at 20 mg/kg (Rattus norvegicus [14]): 29%; inhibition in vivo at 20 mg/kg (Rattus norvegicus [15]): 18% |
| NC(=O)/C=C1\CCc2c(F)cccc21 | 13 |  |  | > 100 |  |  |  |  | 40 | 34 | 63 | 68 |  |  |
| NC(=O)/C=C1\CCc2c(F)cc(F)cc21 | 4 | 15 | 100 | 69 | 138 |  | 100 |  |  |  | 67 |  |  | ED50 (Rattus norvegicus [16]): 18 mg/kg; ED50 (Rattus norvegicus [17]): 22 mg/kg; ED50 [18]: 21 mg/kg; ED50 (Rattus norvegicus [19]): 64 mg/kg; ED50 (Rattus norvegicus [20]): 200 mg/kg; ED50 [21]: 20 mg/kg; IC50 [22]: 0.2 µM; ED50 (Rattus norvegicus [23]): 19 mg/kg; ED50 (Mus musculus [24]): 30 mg/kg; IC50 [25]: 11 µM; ED50 (Mus musculus [26]): No loss of righting reflex |
| CN(C)C(=O)/C=C1\CCc2ccc(F)cc21 | 5 | 12 | 100 | > 100 |  | 16 |  |  |  |  |  | 88 |  |  |
| C/C(=C\C(=O)NC1CC1)c1cccc(F)c1 |  |  |  | 122 | 71 |  |  | 0.6 |  |  |  |  | 46 |  |
